Reference: ChEMBL document CHEMBL1914330 (Eur J Med Chem, 2011)
The source made the active and inactive calls. No cut-off for these calls is given here.

Columns and labels:
[1] = tested on: LoVo; experiment: Ratio of IC50 for doxorubicin-resistant human LoVo cells to IC50 for human LoVo cells; type: functional
[2] = Antiproliferative activity against human taxol-resistant A549-T12 cells after 72 hrs by MTT assay; type: functional, cell-based; settings: A549, 72 h
Summary of the method: (§1)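 Cells seeded at 8 × 10³ per well in complete medium and exposed to a range of compound concentrations at 37 °C for 72 h. Viability read by MTT test. IC50 taken as the concentration inhibiting proliferation by 50%.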

[3] = tested on: A549; experiment: Ratio of IC50 for taxol-resistant human A549-T12 cells to IC50 for human A549 cells; type: functional
[4] = tested on: FM3A; experiment: Antiproliferative activity against mouse FM3A cells after 2 days by coulter counter analysis; type: functional, cell-based; settings: 48 h
[5] = tested on: HeLa; experiment: Induction of cell cycle arrest at G2/M phase in human HeLa cells assessed as partial recovery in Cdc2 phosphorylation at Tyr15 at 0.25 to 5 uM after 48 hrs by Western blot analysis; type: functional, cell-based
Summary of the method: (§2)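 HeLa cells treated for 24 or 48 h were washed in cold PBS and lysed on ice for 30 min. Lysates were cleared at 15,000 × g, run on SDS-PAGE and blotted. Membranes were probed 2 h at room temperature with antibodies to the target protein, then peroxidase secondary and ECL. Blots were reprobed for β-actin as loading control.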

[6] = tested on: A549; experiment: Antiproliferative activity against human A549 cells after 72 hrs by MTT assay; type: functional, cell-based; settings: A549, 72 h; summary of the method: as §1
[7] = tested on: HeLa; experiment: Induction of cell cycle arrest at G2/M phase in human HeLa cells assessed as decrease in Cdc2 phosphorylation at Tyr15 at 0.25 to 5 uM after 24 hrs by Western blot analysis; type: functional, cell-based; summary of the method: as §2
[8] = Antiproliferative activity against human vinblastine-resistant CEM/VBL100 cells after 72 hrs by MTT assay; type: functional, cell-based; settings: CEM/VBL100, 72 h; summary of the method: as §1
[9] = tested on: HeLa; experiment: Induction of cell cycle arrest at G2/M phase in human HeLa cells assessed as increase in cyclin B1 expression at 0.25 to 5 uM after 24 hrs by Western blot analysis; type: functional, cell-based; summary of the method: as §2
[10] = tested on: HeLa; experiment: Induction of apoptosis in human HeLa cells assessed as loss of mitochondrial membrane potential after 24 to 48 hrs by JC1 staining-based flow cytometric analysis; type: functional, cell-based
Summary of the method: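 After 24 or 48 h treatment, HeLa cells were trypsinized and resuspended in HBSS with JC-1 (1 µM). Incubated 10 min at 37 °C, washed, and read by flow cytometry for red (590 nm) aggregate versus green (530 nm) monomer. Mean ± SEM of three experiments.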

[11] = tested on: HeLa; experiment: Induction of cell cycle arrest at G2/M phase in human HeLa cells assessed as decrease in cyclin B1 expression at 0.25 to 5 uM after 48 hrs by Western blot analysis; type: functional, cell-based; summary of the method: as §2
[12] = tested on: HeLa; experiment: Induction of apoptosis in human HeLa cells assessed as decrease in Bcl2 protein expression at 0.25 to 0.5 uM after 48 hrs by Western blot analysis; type: functional, cell-based; summary of the method: as §2
[13] = tested on: HeLa; experiment: Induction of apoptosis in human HeLa cells assessed as accumulation of necrotic cells after 24 hrs by Annexin-V-FITC/propidium iodide staining-based flow cytometric analysis; type: functional, cell-based
Summary of the method: (§3)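 HeLa cells treated for 24 or 48 h, then labelled with annexin-V-FITC and PI. Analysed by flow cytometry with excitation at 488 nm and emission at 525 nm (FITC) and 585 nm (PI). Quadrants scored as live, early apoptotic, late apoptotic or necrotic. Mean ± SEM of four independent experiments.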

[14] = tested on: HeLa; experiment: Antiproliferative activity against human HeLa cells after 2 days by coulter counter analysis; type: functional, cell-based; settings: 48 h
Summary of the method: (§4)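 Cells suspended at 300,000–500,000 cells/mL and mixed 1:1 with diluted compound. Incubated at 37 °C for two days, then counted with a Coulter counter. IC50 is the concentration inhibiting proliferation by 50%, as mean ± SE from dose-response curves of at least three independent experiments.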

[15] = tested on: CCRF-CEM; experiment: Antiproliferative activity against human CEM cells after 2 days by coulter counter analysis; type: functional, cell-based; settings: 48 h; summary of the method: as §4
[16] = tested on: CCRF-CEM; experiment: Ratio of IC50 for vinblastine-resistant human CEM/VBL100 cells to IC50 for human CEM cells; type: functional
[17] = tested on: HeLa; experiment: Effect on Bcl2 protein expression in human HeLa cells at 0.25 to 0.5 uM after 24 hrs by Western blot analysis; type: functional, cell-based; summary of the method: as §2
[18] = tested on: HeLa; experiment: Cell cycle arrest in human HeLa cells assessed as decrease in cell accumulation in S phase at 0.5 uM after 24 hrs by propidium iodide staining-based flow cytometry; type: functional
Summary of the method: (§5)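 HeLa cells treated for 24 h over 0.06–0.5 µM. Cells fixed in ice-cold 70% ethanol, lysed with buffer containing RNase A and 0.1% Triton X-100, and stained with PI. DNA content read by flow cytometry, including the sub-G1 fraction. Mean ± SEM of three independent experiments.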

[19] = tested on: HeLa; experiment: Cell cycle arrest in human HeLa cells assessed as decrease in cell accumulation in G1 phase after 24 hrs by propidium iodide staining-based flow cytometry; type: functional; summary of the method: as §5
[20] = tested on: Mus musculus; experiment: Toxicity in BALB/c nude mouse xenografted with human HT-29 cells assessed as organism mortality at 100 mg/kg, ip administered 3 times per week for 1 week measured on day 19; type: organism-based; set-up: dose 100 mg/kg, route intraperitoneal; settings: in vivo, 168 h
Summary of the method: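 HT-29 cells in log phase, suspended at 1 × 10⁷ cells/mL in serum-free RPMI 1640, 0.2 mL injected subcutaneously into the back of nude mice. At about 300 mm³, mice were randomised to vehicle or treatment groups (six per group). The compound was given in DMSO by i.p. injection at 0.01 mL/g body weight. Body weight was recorded on set days; mice were euthanised after 23 days.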

[21] = tested on: HeLa; experiment: Induction of apoptosis in human HeLa cells assessed as PARP cleavage at 0.25 to 5 uM by Western blot analysis; type: functional, cell-based; settings: TDE = time-dependent effect; summary of the method: as §2
[22] = tested on: LoVo; experiment: Antiproliferative activity against doxorubicin-resistant human LoVo cells after 72 hrs by MTT assay; type: functional, cell-based; summary of the method: as §1
[23] = tested on: HeLa; experiment: Induction of apoptosis in human HeLa cells assessed as ROS production at 0.25 to 5 uM after 24 to 48 hrs by H2-DCFDA-staining-based flow cytometric analysis; type: functional, cell-based
Summary of the method: (§6)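 HeLa cells treated 24 or 48 h, trypsinized and resuspended in HBSS containing HE (2.5 µM) or H₂DCFDA (0.1 µM). Incubated 10 min at 37 °C, resuspended in HBSS, and ROS read by flow cytometry. Mean ± SEM of three independent experiments.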

[24] = tested on: HeLa; experiment: Induction of apoptosis in human HeLa cells assessed as caspase-3 activation at 0.25 to 5 uM by flow cytometry; settings: TDE = time-dependent effect
[25] = tested on: L1210; experiment: Antiproliferative activity against mouse L1210 cells after 2 days by coulter counter analysis; type: functional, cell-based; settings: L1210, 48 h; summary of the method: as §4
[26] = tested on: HeLa; experiment: Cell cycle arrest in human HeLa cells at G2/M phase after 24 hrs by propidium iodide staining-based flow cytometry; type: functional; summary of the method: as §5
[27] = tested on: HeLa; experiment: Induction of apoptosis in human HeLa cells assessed as ROS production at 0.25 to 5 uM after 24 to 48 hrs by hydroethidine-staining-based flow cytometric analysis; type: functional, cell-based; summary of the method: as §6
[28] = tested on: HeLa; experiment: Induction of apoptosis in human HeLa cells assessed as accumulation of necrotic cells after 48 hrs by Annexin-V-FITC/propidium iodide staining-based flow cytometric analysis; type: functional, cell-based; summary of the method: as §3
[29] = tested on: HeLa; experiment: Induction of apoptosis in human HeLa cells assessed as accumulation of late apoptotic cells after 48 hrs by Annexin-V-FITC/propidium iodide staining-based flow cytometric analysis; type: functional, cell-based; summary of the method: as §3

SMILES: COc1cc(C(=O)c2sc(N3CCCC3)nc2N)cc(OC)c1OC
- Ratio IC50 [1]: 4.3
- IC50 [2]: 160 nM
- Ratio IC50 [3]: 4.3
- IC50 [4]: 180 nM
- Activity [5]: inactive
- IC50 [6]: 37 nM
- Activity [7]: Active
- IC50 [8]: 10 nM
- Activity [9]: Active
- Activity [10]: Dose-dependent effect
- Activity [11]: inactive
- Activity [12]: Active
- Activity [13]: Dose-dependent effect
- IC50 [14]: 340 nM
- IC50 [15]: 320 nM
- Ratio IC50 [16]: 0.2
- Activity [17]: inactive
- Activity [18]: Active
- Activity [19]: Dose-dependent effect
- Activity [20]: Toxic
- Activity [21]: tde
- IC50 [22]: 430 nM
- Activity [23]: Active
- Activity [24]: tde
- IC50 [25]: 370 nM
- Activity [26]: Dose-dependent effect
- Activity [27]: Active
- Activity [28]: Active
- Activity [29]: Active
